Experimental findings from ChEMBL document CHEMBL4422685, “Design, synthesis and evaluation of a series of 5-methoxy-2,3-naphthalimide derivatives as AcrB inhibitors for the reversal of bacterial resistance” (Bioorg Med Chem Lett, 2019) are described below.

Data set [1] has as its target T1, Multidrug efflux pump subunit AcrB (Escherichia coli (strain K12)) (UniProt P31224).
T1 sequence (whole entry): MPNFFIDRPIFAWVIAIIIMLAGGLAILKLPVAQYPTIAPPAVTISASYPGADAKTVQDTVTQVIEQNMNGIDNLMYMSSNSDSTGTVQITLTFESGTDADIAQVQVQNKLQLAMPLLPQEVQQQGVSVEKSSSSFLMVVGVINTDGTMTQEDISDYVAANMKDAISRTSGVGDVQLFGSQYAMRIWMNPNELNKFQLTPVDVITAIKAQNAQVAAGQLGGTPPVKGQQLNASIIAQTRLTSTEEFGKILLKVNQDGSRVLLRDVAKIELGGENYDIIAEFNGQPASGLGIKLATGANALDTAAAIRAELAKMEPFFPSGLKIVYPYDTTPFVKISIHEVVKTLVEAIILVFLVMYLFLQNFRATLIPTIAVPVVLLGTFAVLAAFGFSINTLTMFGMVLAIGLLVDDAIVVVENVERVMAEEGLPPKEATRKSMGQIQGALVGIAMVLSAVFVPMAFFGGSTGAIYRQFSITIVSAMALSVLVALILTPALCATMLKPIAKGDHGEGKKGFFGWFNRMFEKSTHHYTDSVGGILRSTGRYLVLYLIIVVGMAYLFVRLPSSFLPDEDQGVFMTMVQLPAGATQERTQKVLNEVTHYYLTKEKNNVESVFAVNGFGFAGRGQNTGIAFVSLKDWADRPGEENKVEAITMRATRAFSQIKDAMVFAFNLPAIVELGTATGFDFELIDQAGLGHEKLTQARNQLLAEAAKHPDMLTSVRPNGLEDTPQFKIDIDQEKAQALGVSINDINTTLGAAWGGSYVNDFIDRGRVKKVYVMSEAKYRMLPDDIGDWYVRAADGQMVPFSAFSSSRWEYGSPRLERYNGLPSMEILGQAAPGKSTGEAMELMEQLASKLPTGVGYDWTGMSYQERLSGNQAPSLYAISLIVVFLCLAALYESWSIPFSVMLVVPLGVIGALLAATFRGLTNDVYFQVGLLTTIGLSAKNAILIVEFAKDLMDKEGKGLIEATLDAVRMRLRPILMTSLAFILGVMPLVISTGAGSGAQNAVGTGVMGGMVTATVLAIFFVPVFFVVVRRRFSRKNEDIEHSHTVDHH
As to the kind of experiment: Inhibition of AcrB in wild-type drug-resistant Escherichia coli […] assessed as potentiation of tetraphenyl phosphonium chloride-induced antimicrobial activity by measuring tetraphenyl phosphonium chloride MIC at 8 ug/ml by checkerboard titration method (reference value: 1024 ug/ml).

Data set [2] deals with T1, Multidrug efflux pump subunit AcrB (Escherichia coli (strain K12)). As to the kind of experiment: Inhibition of AcrB in wild-type drug-resistant Escherichia coli […] assessed as potentiation of erythromycin-induced antimicrobial activity by measuring erythromycin MIC at 32 ug/ml by checkerboard titration method (reference value: 64 ug/ml).
Data set [3] shares this target. As to the kind of experiment: Inhibition of AcrB in wild-type drug-resistant Escherichia coli […] assessed as potentiation of levofloxacin-induced antimicrobial activity by measuring levofloxacin MIC at 128 ug/ml by checkerboard titration method (reference value: 0.063 ug/ml).
Data set [4] shares this target. Put plainly: Inhibition of AcrB in wild-type drug-resistant Escherichia coli […] assessed as potentiation of levofloxacin-induced antimicrobial activity by measuring levofloxacin MIC at 16 ug/ml by checkerboard titration method (reference value: 0.063 ug/ml).
For data set [5], the system named is Escherichia coli. As to the kind of experiment: Toxicity against AcrB deficient Escherichia coli AcrB lacking at 128 ug/ml. In kind it is organism-based. As to conditions: in vivo. In outline: (§1)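 MIC determination against wild-type resistant E. coli BW25113 and an isogenic acrB-deleted strain; highest concentration tested 128 mg/L.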
The target of data set [6] is T1, Multidrug efflux pump subunit AcrB (Escherichia coli (strain K12)). As to the kind of experiment: Inhibition of AcrB in wild-type drug-resistant Escherichia coli […] assessed as potentiation of levofloxacin-induced antimicrobial activity by measuring levofloxacin MIC at 8 ug/ml by checkerboard titration method (reference value: 0.063 ug/ml).
The target is the same in data set [7]. As to the kind of experiment: Inhibition of AcrB in wild-type drug-resistant Escherichia coli […] assessed as potentiation of levofloxacin-induced antimicrobial activity by measuring levofloxacin MIC at 32 ug/ml by checkerboard titration method (reference value: 0.063 ug/ml).
Data set [8] shares this target. As to the kind of experiment: Inhibition of AcrB in wild-type drug-resistant Escherichia coli […] assessed as potentiation of chloramphenicol-induced antimicrobial activity by measuring chloramphenicol MIC at 128 ug/ml by checkerboard titration method (Rvb =16 ug/ml).
The target is the same in data set [9]. As to the kind of experiment: Inhibition of AcrB in wild-type drug-resistant Escherichia coli […] assessed as potentiation of tetraphenyl phosphonium chloride-induced antimicrobial activity by measuring tetraphenyl phosphonium chloride MIC at 16 ug/ml by checkerboard titration method (reference value: 1024 ug/ml).
The target is the same in data set [10]. As to the kind of experiment: Inhibition of AcrB in wild-type drug-resistant Escherichia coli […] assessed as potentiation of chloramphenicol-induced antimicrobial activity by measuring chloramphenicol MIC at 32 ug/ml by checkerboard titration method (Rvb =16 ug/ml).
For data set [11] the target is unchanged. Put plainly: Inhibition of AcrB in wild-type drug-resistant Escherichia coli […] assessed as potentiation of levofloxacin-induced antimicrobial activity by measuring levofloxacin MIC at 64 ug/ml by checkerboard titration method (reference value: 0.063 ug/ml).
Data set [12] deals with Escherichia coli. As to the kind of experiment: Toxicity against wild-type drug-resistant Escherichia coli […] at 128 ug/ml. The note with it: in vivo. In kind it is organism-based. In outline:
as §1

For data set [13], the system named is Escherichia coli. As to the kind of experiment: Induction of Escherichia coli outer membrane permeabilization assessed as increase in nitrocefin hydrolysis at 128 ug/ml by spectroscopic method. In kind it is organism-based.
Data set [14] concerns the target T1, Multidrug efflux pump subunit AcrB (Escherichia coli (strain K12)). Put plainly: Inhibition of AcrB in wild-type drug-resistant Escherichia coli BW2113 assessed as potentiation of chloramphenicol-induced antimicrobial activity by measuring chloramphenicol MIC at 16 ug/ml by checkerboard titration method (Rvb =16 ug/ml).
Data set [15] has the same target. Put plainly: Inhibition of AcrB in wild-type drug-resistant Escherichia coli […] assessed as potentiation of erythromycin-induced antimicrobial activity by measuring erythromycin MIC at 8 ug/ml by checkerboard titration method (reference value: 64 ug/ml).
Data set [16] has the same target. Put plainly: Inhibition of AcrB in wild-type drug-resistant Escherichia coli […] assessed as potentiation of erythromycin-induced antimicrobial activity by measuring erythromycin MIC at 16 ug/ml by checkerboard titration method (reference value: 64 ug/ml).
Data set [17] shares this target. As to the kind of experiment: Inhibition of AcrB in wild-type drug-resistant Escherichia coli […] assessed as potentiation of chloramphenicol-induced antimicrobial activity by measuring chloramphenicol MIC at 64 ug/ml by checkerboard titration method (Rvb =16 ug/ml).
For data set [18], the system named is Escherichia coli. Put plainly: Disruption of Escherichia coli inner membrane integrity at 128 ug/ml after 10 mins by DiOC2(3) probe based fluorescence assay. The class given is ADME, organism-based. As to conditions: in vivo. The procedure, abridged: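 Bacterial suspensions pre-exposed to compound for 10 min, then DiOC2(3) added and fluorescence followed to plateau. Cells re-energized with 0.5% glucose; membrane potential (inside negative) read as fluorescence rise to plateau, then collapsed with the proton ionophore CCCP. Untreated cells run alongside.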

Regarding `COc1cccc2cc3c(cc12)C(=O)N(C1CCCC1)C3=O`, the MIC came to 1020 µg/mL in [1]; 32 µg/mL in [2]; 0.063 µg/mL in data set [3]; 0.063 µg/mL in [4]; 0.063 µg/mL in data set [6]; 0.063 µg/mL in data set [7]. Moreover, the MIC in data set [8] was found to be 16 µg/mL; in [9], 1020 µg/mL; in data set [10], 16 µg/mL; in data set [11] it was 0.063 µg/mL; in data set [14], 16 µg/mL; in data set [15] it was 64 µg/mL. Besides, the results for the MIC in [16] and in [17] were 64 µg/mL and 16 µg/mL, respectively. Besides, the Activity result with Escherichia coli [5], in the data set with Escherichia coli [12], in the data set on Escherichia coli [13] and with Escherichia coli [18] was “Non-Toxic” each time.

As for `COc1cccc2cc3c(cc12)C(=O)N(c1ccccc1Cl)C3=O`, the MIC in data set [1] is 1020 µg/mL; in data set [2] it was 64 µg/mL; in data set [3], 0.063 µg/mL; in data set [4] it was 0.063 µg/mL; in [6] it was 0.063 µg/mL; in data set [7], 0.063 µg/mL. In addition, the MIC in data set [8] is 16 µg/mL; in data set [9], 1020 µg/mL; in [10], 16 µg/mL; in data set [11], 0.063 µg/mL; in data set [14], 16 µg/mL; in [15] it was 64 µg/mL. In addition, the MIC turned out to be 64 µg/mL in data set [16] and 16 µg/mL in data set [17]. Further, the Activity result in the data set on Escherichia coli [5], with Escherichia coli [12], in the data set on Escherichia coli [13] and in the data set on Escherichia coli [18] was “Non-Toxic” in each case.

In the case of `CCCCCCN1C(=O)c2cc3cccc(OC)c3cc2C1=O`, the MIC was 1020 µg/mL in data set [1]; 32 µg/mL in [2]; 0.0313 µg/mL in [3]; 0.063 µg/mL in [4]; 0.063 µg/mL in data set [6]; 0.063 µg/mL in data set [7]. In addition, the MIC in data set [8] was 8 µg/mL; in data set [9], 1020 µg/mL; in data set [10], 16 µg/mL; in data set [11], 0.063 µg/mL; in [14] it was 16 µg/mL; in [15], 64 µg/mL. For the same compound, the MIC was 32 µg/mL in [16] and 8 µg/mL in data set [17]. Moreover, the Activity entry in the data set with Escherichia coli [5], in the data set with Escherichia coli [12], with Escherichia coli [13] and in the data set with Escherichia coli [18] was “Non-Toxic” each time.

Regarding `COc1ccccc1CN1C(=O)c2cc3cccc(OC)c3cc2C1=O`, the MIC in data set [1] stood at 1020 µg/mL; in data set [2] it was 64 µg/mL; in data set [3] it was 0.0019 µg/mL; in [4] it was 0.0039 µg/mL; in data set [6], 0.016 µg/mL; in data set [7], 0.0039 µg/mL. The MIC in data set [8] was found to be 16 µg/mL; in data set [9], 1020 µg/mL; in data set [10] it was 16 µg/mL; in [11], 0.0019 µg/mL; in data set [14] it was 16 µg/mL; in data set [15], 64 µg/mL. Moreover, the MIC in data set [16] was determined as 64 µg/mL; in [17] it was 16 µg/mL. Further, the Activity entry in the data set on Escherichia coli [5], with Escherichia coli [12], in the data set on Escherichia coli [13] and with Escherichia coli [18] was “Non-Toxic” throughout.

As for `CCCCCN1C(=O)c2cc3cccc(OC)c3cc2C1=O`, the MIC in data set [1] was 1020 µg/mL; in data set [2] it was 32 µg/mL; in [3], 0.0313 µg/mL; in data set [4], 0.063 µg/mL; in data set [6], 0.063 µg/mL; in data set [7], 0.063 µg/mL. The MIC in data set [8] was determined as 4 µg/mL; in [9], 1020 µg/mL; in [10], 8 µg/mL; in [11], 0.0313 µg/mL; in data set [14], 16 µg/mL; in [15], 64 µg/mL. Also, the MIC in data set [16] came out at 64 µg/mL; in [17] it was 8 µg/mL. Moreover, the Activity entry with Escherichia coli [5], in the data set on Escherichia coli [12], in the data set on Escherichia coli [13] and in the data set on Escherichia coli [18] was “Non-Toxic” in each case.

With `COc1cccc2cc3c(cc12)C(=O)N(C)C3=O`, the MIC in data set [1] is 1020 µg/mL; in data set [2], 64 µg/mL; in [3], 0.0313 µg/mL; in data set [4], 0.063 µg/mL; in data set [6], 0.063 µg/mL; in [7] it was 0.0313 µg/mL. In addition, the MIC in data set [8] was found to be 16 µg/mL; in data set [9] it was 1020 µg/mL; in [10], 16 µg/mL; in data set [11], 0.0313 µg/mL; in data set [14], 16 µg/mL; in [15], 64 µg/mL. Further, the MIC was 64 µg/mL in [16] and 16 µg/mL in [17]. Moreover, the Activity entry in the data set on Escherichia coli [5], in the data set with Escherichia coli [12] and in the data set with Escherichia coli [18] was “Non-Toxic” in each case.

On to `COc1ccc(CN2C(=O)c3cc4cccc(OC)c4cc3C2=O)cc1`, for which the MIC in [1] was 1020 µg/mL; in data set [2] it was 32 µg/mL; in data set [3], 0.063 µg/mL; in [4] it was 0.063 µg/mL; in [6], 0.063 µg/mL; in data set [7], 0.063 µg/mL. The MIC in data set [8] was found to be 16 µg/mL; in data set [9], 1020 µg/mL; in [10], 16 µg/mL; in data set [11], 0.063 µg/mL; in data set [14], 16 µg/mL; in data set [15] it was 64 µg/mL. The MIC in data set [16] stood at 32 µg/mL; in data set [17], 16 µg/mL. Also, the Activity entry in the data set on Escherichia coli [5] and with Escherichia coli [12] was “Non-Toxic” each time.
